Screens: PubChem BioAssay, Sanford-Burnham Center for Chemical Genomics
UBC13 polyUb = human UBC13 polyubiquitination inhibition; UBC13 polyubiquitin chain formation, TR-FRET; inhibition, % at 20 µM; 330,000 compounds, 0.47% hits; in the data active = inhibition above about 45%, passing the limit was not always enough
UPR CHOP act = activators of apoptotic arm of unfolded protein response (CHOP). CHO-CHOP luciferase reporter, UPR activation, luminescence; percent of tunicamycin response over DMSO baseline. activation, % at 10 µM. 330,000 compounds, 0.34% hits. AID 449763;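 active = at 10 µM dose, activation of 40% or more, normalized to positive control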;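 also: 100% = tunicamycin at 10 µg/mL and 0% = DMSO alone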
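System: CHO CHOP reporter cells. Amount: 500 cells per well. Buffer or medium: F12 medium, 10% FBS. Compound dosing: one dose, 10 µM in 0.5% DMSO. Incubation: 6 h compound exposure at 37 °C after overnight seeding. Technique: Steady-Glo luciferase luminescence. Benchmarks: tunicamycin and DMSO controls.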
XBP1 UPR activ = adaptive UPR (XBP1) activation. 330,000 compounds, 0.33% hits. CHO-XBP1 luciferase reporter, IRE1-XBP1 UPR activation, luminescence; percent of tunicamycin response, DMSO as zero. AID 463104. activation, % at 20 µM;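 active = versus positive control, 20 µM dose yields 30% or more activation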;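 also: 100% = tunicamycin at 10 µg/mL and 0% = DMSO only wells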
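Material: CHO cell line with stable XBP1 luciferase reporter; buffer or medium: F12 medium containing 10% fetal bovine serum; compound: single point, 20 µM final compound, 1% DMSO; incubation: 6 h treatment, 37 °C; measured by: glow luminescence from Steady-Glo reagent; evaluation: activation, % of tunicamycin; control set: tunicamycin high, DMSO low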
Apaf1 inhib = inhibitors of human Apaf-1 apoptosome; O14727; reconstituted apoptosome caspase-3 activity, DEVD-Rh110 fluorescence; inhibition, % at 20 µM; 330,000 compounds, 0.71% hits; AID 489030; active = inhibition of at least 40% at 20 µM;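 also: plate controls were DMSO wells for no effect and DEVD-CHO caspase inhibitor wells for full effect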
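Material: cell-free apoptosome with Apaf-1, procaspase-3 and caspase-9; Buffer or medium: Hepes pH 7.5 with detergent and BSA; Reagent: cytochrome c trigger plus (Z-DEVD)2-Rh110 caspase-3 substrate; Times: compound with Apaf-1, dATP, procaspase-3 30 min, then 50 min reaction, room temperature; Technique: Rh110 fluorescence intensity.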
Mdm2 MdmX PPI = disrupts the human Mdm2-MdmX interaction | O15151+Q00987 | SaOS-2 split-luciferase Mdm2/MdmX complementation, luminescence | inhibition, % at 8 µM | 330,000 compounds, 3% hits;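 active = inhibition of at least 50% at 8 µM in the primary screen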
Target sequence (O15151 whole entry, looked up): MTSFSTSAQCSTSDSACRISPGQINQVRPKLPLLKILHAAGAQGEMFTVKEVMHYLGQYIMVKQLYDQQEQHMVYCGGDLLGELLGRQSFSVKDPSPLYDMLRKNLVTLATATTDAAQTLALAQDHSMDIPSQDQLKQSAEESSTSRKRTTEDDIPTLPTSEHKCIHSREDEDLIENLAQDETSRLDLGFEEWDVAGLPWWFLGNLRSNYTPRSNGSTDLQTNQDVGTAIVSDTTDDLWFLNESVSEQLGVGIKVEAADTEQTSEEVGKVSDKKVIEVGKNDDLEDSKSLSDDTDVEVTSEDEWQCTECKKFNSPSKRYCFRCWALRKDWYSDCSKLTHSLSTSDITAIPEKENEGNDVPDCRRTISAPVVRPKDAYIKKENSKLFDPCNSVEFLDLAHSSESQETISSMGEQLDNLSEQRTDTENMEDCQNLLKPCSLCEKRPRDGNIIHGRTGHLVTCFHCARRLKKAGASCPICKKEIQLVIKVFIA
Target sequence (Q00987 whole entry, looked up): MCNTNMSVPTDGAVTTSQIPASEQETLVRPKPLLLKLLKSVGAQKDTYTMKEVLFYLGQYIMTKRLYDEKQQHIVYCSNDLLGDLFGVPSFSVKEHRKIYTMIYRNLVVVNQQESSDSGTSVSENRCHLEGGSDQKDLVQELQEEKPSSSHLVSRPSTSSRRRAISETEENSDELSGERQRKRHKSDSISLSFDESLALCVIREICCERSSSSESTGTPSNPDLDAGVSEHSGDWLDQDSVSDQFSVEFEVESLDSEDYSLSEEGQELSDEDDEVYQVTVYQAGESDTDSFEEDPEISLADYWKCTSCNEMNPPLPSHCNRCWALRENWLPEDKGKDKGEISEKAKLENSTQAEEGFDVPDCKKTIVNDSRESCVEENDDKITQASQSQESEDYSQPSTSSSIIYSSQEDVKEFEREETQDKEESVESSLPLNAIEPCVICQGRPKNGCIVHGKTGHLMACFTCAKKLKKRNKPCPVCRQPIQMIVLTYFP
Mdm2-MdmX conf = human Mdm2/MdmX binding inhibition, confirmed; luminescent assay; 10,000 compounds, 55% hits; shares compounds with Mdm2 MdmX PPI; AID 489028; inhibition, % at 8 µM; in the data active = inhibition above about 40%
FLuc counter = counter-screen for Mdm2/MdmX inhibitors: full-length luciferase | 6,200 compounds, 77% hits | AID 504607 | SaOS-2 full-length luciferase counterscreen, luminescence | shares compounds with Mdm2 MdmX PPI | inhibition, % at 8 µM;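 active = mean inhibition at 8 µM reaching about 37%, which flags the compound as non-specific, limit read from the data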;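 also: p53-null SaOS-2 cells with luciferase driven by a doxycycline-inducible promoter; compound on cells about two nights before reading with doxycycline added after day one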
* marks the source's active call; other numbers are inactive results; . = no result given. An excerpt weighted towards active compounds, which were near 4.1% of everything screened.

SMILES	UBC13 polyUb	UPR CHOP act	XBP1 UPR activ	Apaf1 inhib	Mdm2 MdmX PPI	Mdm2-MdmX conf	FLuc counter
Cc1cccc(NC(=O)Nc2ccc(Oc3c(F)c(F)c(F)c(F)c3F)cc2)c1	1	1	2	-3	41	.	.
Cc1cccc(/C(N)=N/OC(=O)c2cccc3ccccc23)c1	3	8	7	2	100*	78*	108*
O=C(Nc1nnc(-c2ccccc2SCc2ccccc2)s1)Nc1ccccc1F	-11	4	2	10	76*	17	.
COc1cc(/C=N/NC(=O)CN2CCCCC2)ccc1OCc1ccccc1	-9	6	5	12	-19	.	.
CNC(=O)N(O)C1N(/N=C/c2cc(Br)ccc2O)C(=S)SC1(C)C (stereo unspecified)	-13	-1	-5	11	10	.	.
C(=N\Nc1nc(Nc2ccccc2)nc(Nc2ccccc2)n1)/c1cccnc1	38	6	19	19	72*	51*	81*
CN1CCN(CC(O)Cn2c3ccccc3c3ccccc32)CC1 (stereo unspecified)	6	0	-5	-2	29	.	.
O=[N+]([O-])c1ccc2c(c1)C(O)n1nc(-c3ccc(Cl)cc3Cl)nc1S2 (stereo unspecified)	-10	0	-4	-18	50	54*	102*
CCCn1c(SCC(=O)Nc2nc(-c3ccc(OC)cc3)cs2)nc2c1c(=O)n(C)c(=O)n2C	-10	30	17	3	68*	13	.
O=C(Nc1cnccn1)Nc1cccc(Cl)c1Cl	-2	0	1	-1	77*	68*	105*
COC(=O)C1=C(C)N(Cc2ccccc2)C(=NCCCCO)N[C@H]1c1cccc(C(F)(F)F)c1	34	-1	1	34	52*	34	.
COc1cc2[nH]c(C(=O)Nc3ccc4c(c3)OCCO4)cc2c(OC)c1OC	-6	-1	-3	-6	36	.	.
Cn1c(=O)n(CC(=O)Nc2ccc(F)cc2)c2ccccc21	8	0	-2	-24	1	.	.
COC(=O)c1c(C)[nH]c(C(=O)CSc2ncnc3sc(-c4ccccc4)cc23)c1C	16	0	10	3	67*	13	.
Nc1c(C(=O)NCCN2CCOCC2)c2nc3ccccc3nc2n1-c1ccc2c(c1)OCO2	-10	1	0	9	19	.	.
COc1ccc(-c2cc(-c3nc4ccccn4c3NCc3ccccc3)ccc2OC)cc1	28	-9	-10	26	99*	99*	52*
O=C(COc1ccc(Br)cc1CNCCc1ccccc1)NCc1ccccc1	7	-1	-1	-5	56*	30	.
Fc1cc(NC(=S)NCc2ccc(CNC(=S)Nc3ccc(Cl)c(F)c3)cc2)ccc1Cl	0	6	-1	-26	50*	5	.
CC(C)(C)c1ccc(C(=O)Nc2ccc(NC(=O)c3ccco3)cc2)cc1	3	4	4	-18	51*	16	.
COc1ccc(O)c(/C=N/Nc2nc3ccccc3[nH]2)c1	-4	5	-2	-4	-2	.	.
CC(=O)c1csc(COc2ccc(Cl)cc2)n1	4	6	1	-20	-39	.	.
CCN1CCN(C(=O)C2COc3ccccc3O2)CC1 (stereo unspecified)	-1	1	-2	1	7	.	.
NC(=O)c1cc2ccncc2c2ccccc12	1	-3	-4	4	90*	94*	51*
Cc1nc2ccccc2c(N)c1C(=O)/C=C/c1ccccc1	6	0	-1	-6	76*	33	75*
Cc1ccc(C)c2[nH]c(=O)c(CN(CC3CCCO3)C(=S)NCc3ccco3)cc12 (stereo unspecified)	14	4	-3	-6	19	.	.
SMILES	UBC13 polyUb	UPR CHOP act	XBP1 UPR activ	Apaf1 inhib	Mdm2 MdmX PPI	Mdm2-MdmX conf	FLuc counter
COC(=O)C1=C(C)NC(C)=C(C(=O)OC)C1c1ccccn1	-2	-1	2	-15	33	.	.
COc1ccc(/C(C)=N/NC(=O)c2cccc(S(=O)(=O)N3CCCC3)c2)c(O)c1	5	-1	-1	11	67*	81*	34
O=c1cc(-c2ccc(O)cc2)oc2ccc3ccccc3c12	33	-10	-9	0	68*	66*	75*
O=C1CCc2cc(S(=O)(=O)Nc3cccc(F)c3)cc3c2N1CC3	-4	-1	-3	6	12	.	.
O=C(CCl)NC(Cc1ccccc1)c1ccccc1 (stereo unspecified)	11	1	-4	1	74*	51*	44*
O=C(C1CCN(S(=O)(=O)c2ccc(F)cc2)CC1)N1CCCC(C(F)(F)F)C1 (stereo unspecified)	10	-1	0	36	25	.	.
Cc1cccc(NC(=O)CN2C(=O)S/C(=C\c3ccccn3)C2=O)c1	1	1	0	-13	84*	25	.
Cc1cccc(CS(=O)(=O)c2ncc(Cl)c(C(=O)NCc3ccccc3)n2)c1	3	84*	-10	0	83*	66*	7
COc1ccc(S(=O)(=O)Nc2noc3ccccc23)cc1OC	-8	2	-1	3	8	.	.
Cc1ccc(C(=O)NCC(=O)Nc2ccncc2)s1	8	-1	-3	-19	23	.	.
COc1cc(OC)cc(C(=O)N2CCN(C(=O)c3cccc(F)c3)CC2)c1	3	1	-2	-7	20	.	.
CCCCCCCn1c2c(c(=N)c3ccccc31)CCC2	21	11	10	1	89*	71*	37*
Cc1oc(-c2cccs2)nc1CN1CCN(Cc2ccc(F)c(F)c2)C(CCO)C1 (stereo unspecified)	-6	3	-1	-7	0	.	.
CC(C)(C)NCC(O)Cn1cc(C=O)c2ccccc21 (stereo unspecified)	17	2	1	-19	-10	.	.
CC[n+]1ccccc1/C=C1\Sc2ccc(C)cc2N1C	-44	-1	4	11	66*	65*	42*
S=C(NCc1cccs1)Nc1ccccc1	4	-1	-3	6	25	.	.
CCCn1nc(C(=O)Nc2ccc(N3CCOCC3)cc2)c2ccccc2c1=O	-5	-1	4	5	51*	10	.
CCOc1ccc(C(=O)N[C@H](C(=O)Nc2cccc(S(=O)(=O)N3CCCCC3)c2)C(C)C)cc1	1	2	1	4	51*	32	.
